Data reported in ChEMBL document CHEMBL3272089, “Synthesis and antitumor activity of dihydro-5-azacytidine, a hydrolytically stable analogue of 5-azacytidine” (J Med Chem, 1977).

Experiments:
[1] = tested on: L1210; experiment: Antitumor activity against mouse L1210 cells allografted in ip dosed mouse assessed as dose required for maximal activity administered qd from day 1 to day 9 post tumor implantation; format: functional
Procedure, shortened: (§1)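 Tumour cells were implanted ip (intracerebrally for IC-L1210), with the compound given in 0.9% saline ip, or orally to nonfasting mice in PO-L1210. Dose–response series each halved the preceding dose, expressed as mg/kg per injection. Activity was read as % increase in life-span (% ILS) over untreated controls, and from this the minimum, optimal and maximum active doses were taken.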

[2] = tested on: L1210; experiment: Antitumor activity against mouse L1210 cells allografted in po dosed mouse assessed as dose required for minimal activity administered qd from day 1 to day 9 post tumor implantation; format: functional; conditions: read-out: MED; procedure, shortened: as §1
[3] = tested on: L1210; experiment: Antitumor activity against mouse L1210 cells allografted in ip dosed mouse assessed as increase in life span at optimal dose administered every 6 hrs on day 1, 5 and 9 post tumor implantation relative to control; format: functional
Procedure, shortened: (§2)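 L1210 leukemia cells implanted ip in mice. Drug given ip in 0.9% saline: day 1 only (QD1); days 1, 5, 9 (Q4D); every 6 h on days 1, 5, 9 (Q4D(Q6H)); or days 1-9 (QD1-9). Dose-response run in twofold steps, dose in mg/kg per injection. % ILS versus untreated controls at the optimal dose. Toxicity taken as test minus control body-weight change on day 5.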

[4] = tested on: L1210; experiment: Antitumor activity against mouse L1210 cells allografted in ip dosed mouse assessed as change in body weight at optimal dose administered qd from day 1 to day 9 post tumor implantation measured on day 5 relative to control; format: functional
Procedure, shortened: (§3)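 Mice bearing tumour cells implanted ip (intracerebrally in the IC-L1210 system) got compound in 0.9% saline ip on the stated schedule, or orally to nonfasting animals in the PO-L1210 system. Day-1 dosing, per day, or every 6 h counted from implantation. The value is the difference in average body weight change (g) on day 5 between the optimal-dose group (T) and controls (C).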

[5] = tested on: L1210; experiment: Antitumor activity against 5-azacytidine-resistant mouse L1210 cells allografted in ip dosed mouse assessed as increase in life span at optimal dose administered qd from day 1 to day 9 post tumor implantation relative to control; format: functional
Procedure, shortened: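 An L1210 subline resistant to 5-azacytidine (L1210/AZA) was implanted ip in mice. Drug given ip in 0.9% saline, dose-response in twofold steps, dose in mg/kg per injection. % ILS over untreated control survival at the optimal dose. Test minus control body-weight change on day 5.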

[6] = Therapeutic index, ratio of toxicity in ip dosed mouse allografted with mouse L1210 cells assessed as optimal dose required for maximum increase in life span to antitumor activity against mouse L1210 cells allografted in ip dosed mouse assessed as lowest dose required for 40% increase in life span; format: organism-based; conditions: in vivo, read-out: TI
Procedure, shortened: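 Mice tumored ip with L1210 and treated ip on days 1-9 (QD1-9) with drug in 0.9% saline, using serial twofold dose dilutions. Survival gain over untreated controls was expressed as % ILS. Dose-response relationships came from five QD1-9 experiments. TI = optimal dose for maximum % ILS ÷ lowest dose giving 40% ILS.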

[7] = tested on: Mus musculus; experiment: Toxicity in ip dosed mouse allografted with mouse B16 cells assessed as dose required for optimal activity administered qd from day 1 to day 9 post tumor implantation; format: organism-based; conditions: in vivo; procedure, shortened: as §1
[8] = tested on: B16; experiment: Antitumor activity against mouse B16 cells allografted in ip dosed mouse assessed as change in body weight at optimal dose administered qd from day 1 to day 9 post tumor implantation measured on day 5 relative to control; format: functional; procedure, shortened: as §3
[9] = tested on: L1210; experiment: Antitumor activity against mouse L1210 cells allografted in ip dosed mouse assessed as dose required for minimal activity administered qd on day 1 post tumor implantation; format: functional; conditions: 24 h, read-out: MED; procedure, shortened: as §1
[10] = tested on: L1210; experiment: Antitumor activity against mouse L1210 cells allografted in ip dosed mouse assessed as dose required for maximal activity administered qd from day 1 to day 9 post intracerebral tumor implantation; format: functional; procedure, shortened: as §1
[11] = tested on: P388; experiment: Antitumor activity against mouse P388 cells allografted in ip dosed mouse assessed as increase in life span at optimal dose administered qd from day 1 to day 9 post tumor implantation relative to control; format: functional
[12] = tested on: L1210; experiment: Antitumor activity against mouse L1210 cells allografted in ip dosed mouse assessed as dose required for minimal activity administered qd on day 1, 5 and 9 post tumor implantation; format: functional; conditions: 24 h, read-out: MED; procedure, shortened: as §1
[13] = tested on: Mus musculus; experiment: Toxicity in ip dosed mouse allografted with mouse L1210 cells assessed as dose required for optimal activity administered qd on day 1, 5 and 9 post tumor implantation; format: organism-based; conditions: in vivo; procedure, shortened: as §1
[14] = tested on: Mus musculus; experiment: Toxicity in ip dosed mouse allografted with mouse P388 cells assessed as dose required for optimal activity administered qd from day 1 to day 9 post tumor implantation; format: organism-based; conditions: in vivo; procedure, shortened: as §1
[15] = tested on: P388; experiment: Antitumor activity against mouse P388 cells allografted in ip dosed mouse assessed as change in body weight at optimal dose administered qd from day 1 to day 9 post tumor implantation measured on day 5 relative to control; format: functional; procedure, shortened: as §3
[16] = tested on: L1210; experiment: Antitumor activity against mouse L1210 cells allografted in ip dosed mouse assessed as dose required for maximal activity administered qd on day 1 post tumor implantation; format: functional; procedure, shortened: as §1
[17] = tested on: L1210; experiment: Antitumor activity against mouse L1210 cells allografted in po dosed mouse assessed as dose required for maximal activity administered qd from day 1 to day 9 post tumor implantation; format: functional; procedure, shortened: as §1
[18] = tested on: Mus musculus; experiment: Toxicity in ip dosed mouse allografted with mouse L1210 cells assessed as dose required for optimal activity administered every 6 hrs on day 1, 5 and 9 post tumor implantation; format: organism-based; conditions: in vivo; procedure, shortened: as §1
[19] = tested on: L1210; experiment: Antitumor activity against mouse L1210 cells allografted in ip dosed mouse assessed as dose required for maximal activity administered every 6 hrs on day 1, 5 and 9 post tumor implantation; format: functional; procedure, shortened: as §1
[20] = tested on: Mus musculus; experiment: Toxicity in ip dosed mouse allografted with mouse L1210 cells assessed as dose required for optimal activity administered qd from day 1 to day 9 post tumor implantation; format: organism-based; conditions: in vivo; procedure, shortened: as §1
[21] = tested on: L1210; experiment: Antitumor activity against mouse L1210 cells allografted in po dosed mouse assessed as increase in life span at optimal dose administered qd from day 1 to day 9 post tumor implantation relative to control; format: functional
Procedure, shortened: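 Mice bearing ip-implanted L1210 were dosed orally, nonfasting, with compound in 0.9% saline. Dose-response in twofold steps, mg/kg per dose. % ILS relative to untreated controls at the optimal dose. Weight change (test minus control) on day 5.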

[22] = tested on: L1210; experiment: Antitumor activity against mouse L1210 cells allografted in ip dosed mouse assessed as increase in life span at optimal dose administered qd on day 1 post tumor implantation relative to control; format: functional; procedure, shortened: as §2
[23] = tested on: L1210; experiment: Antitumor activity against mouse L1210 cells allografted in ip dosed mouse assessed as change in body weight at optimal dose administered qd on day 1, 5 and 9 post tumor implantation measured on day 5 relative to control; format: functional; procedure, shortened: as §3
[24] = tested on: L1210; experiment: Antitumor activity against mouse L1210 cells allografted in ip dosed mouse assessed as dose required for minimal activity administered qd from day 1 to day 9 post tumor implantation; format: functional; conditions: read-out: MED; procedure, shortened: as §1
[25] = tested on: L1210; experiment: Antitumor activity against mouse L1210 cells allografted in po dosed mouse assessed as change in body weight at optimal dose administered qd from day 1 to day 9 post tumor implantation measured on day 5 relative to control; format: functional; procedure, shortened: as §3
[26] = tested on: P388; experiment: Antitumor activity against mouse P388 cells allografted in ip dosed mouse assessed as dose required for minimal activity administered qd from day 1 to day 9 post tumor implantation; format: functional; conditions: read-out: MED; procedure, shortened: as §1
[27] = tested on: L1210; experiment: Antitumor activity against mouse L1210 cells allografted in ip dosed mouse assessed as dose required for maximal activity administered qd on day 1, 5 and 9 post tumor implantation; format: functional; procedure, shortened: as §1

SMILES	MAD [1] [mg/kg]	minimal effective dose [2] [mg/kg]	ILS [3] [%]	Activity [4] [g]	ILS [5] [%]	selectivity ratio [6]	Activity [7] [mg/kg]	Activity [8] [g]	minimal effective dose [9] [mg/kg]	MAD [10] [mg/kg]	ILS [11] [%]	minimal effective dose [12] [mg/kg]	Activity [13] [mg/kg]	Activity [14] [mg/kg]	Activity [15] [g]	MAD [16] [mg/kg]	MAD [17] [mg/kg]	Activity [18] [mg/kg]	MAD [19] [mg/kg]	Activity [20] [mg/kg]	also measured
Nc1ncn([C@@H]2O[C@H](CO)[C@@H](O)[C@H]2O)c(=O)n1 [AZACITIDINE]	3.13	1.56	126	-3	0	7.5	3	1.5	12.5	0.75	127	5	10	3	-4.3	100	25	5	5	3	ILS [21]: 24%; ILS [22]: 73%; Activity [23]: -1.5 g; minimal effective dose [24]: 0.75 mg/kg; Activity [25]: -4.1 g; minimal effective dose [26]: 0.75 mg/kg; MAD [27]: 20 mg/kg
Cl.NC1=NC(=O)N([C@@H]2O[C@H](CO)[C@@H](O)[C@H]2O)CN1	200	200	68	-3.9	0	10	100	-3.3	300	100	85	12.5	600	100	-4.3	1600	400	125	150	100	ILS [21]: 50%; ILS [22]: 34%; Activity [23]: -4.3 g; minimal effective dose [24]: 3.13 mg/kg; Activity [25]: -4.4 g; minimal effective dose [26]: 12.5 mg/kg; MAD [27]: 600 mg/kg
